iPSC survival up: enhancers of human iPSC single-cell survival | hiPSC single-cell survival, ATPlite luminescence; 100% = ROCK inhibitor wells, 0% = DMSO | survival enhancement, % at 20 µM | hit rate 0.044% among 360,000; in the data active = survival enhancement above about 18%;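 note: cells exposed to compounds for 16 hours before the ATP read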
A3A deaminase: human APOBEC3A DNA deaminase inhibition; recombinant A3A, FAM/TAMRA ssDNA deamination fluorescence; inhibition, % at 20 µM; hit rate 0.41% among 330,000;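 active = at least 40% inhibition at 20 µM here, with at most 30% in a related deaminase screen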
Target sequence (P31941 whole entry, looked up): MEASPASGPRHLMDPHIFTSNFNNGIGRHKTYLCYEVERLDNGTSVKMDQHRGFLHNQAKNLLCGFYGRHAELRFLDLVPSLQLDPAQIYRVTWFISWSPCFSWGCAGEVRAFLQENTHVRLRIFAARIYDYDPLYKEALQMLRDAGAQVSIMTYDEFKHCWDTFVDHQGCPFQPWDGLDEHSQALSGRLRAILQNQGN
HKDC1 inh: HKDC1 (human) hexokinase inhibition; Q2TB90; recombinant HKDC1, G6PDH/diaphorase resazurin coupled fluorescence; inhibition, % at 20 µM; hit rate 0.16% among 340,000;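 active = inhibition above about 35% when tested at 20 µM, limit read from the data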
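Test system: recombinant HKDC1 (HK5) hexokinase enzyme, produced in-house / Doses: 20 µM test compound, 1% DMSO / Timing: 90 min, room temperature / Detection: G6PDH/diaphorase-coupled fluorescence, 1 mM NADP, 100 µM resazurin, 525/613 nm / Control set: DMSO wells with and without enzyme mix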
APOBEC3G inh: APOBEC3G (human) deaminase inhibition; hit rate 0.28% among 330,000; recombinant A3G, ssDNA deamination FAM/TAMRA fluorescence; AID 493012; inhibition, % at 20 µM; Q9HC16;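 active = inhibition of at least 40% at 20 µM, with no more than 30% in the related APOBEC3A deaminase screen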
PfGluPho inh: PfG6PD (Plasmodium falciparum) enzyme inhibition. PfGluPho enzyme, NADPH resazurin-diaphorase fluorescence. inhibition, % at 20 µM. hit rate 0.78% among 350,000. AID 504690;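 active = inhibition reaching at least a set limit at 20 µM in the primary screen, cut at about 59% in these data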
A3G conf: APOBEC3G (human) deaminase inhibition, confirmed | inhibition, % at 20 µM | AID 493152 | recombinant A3G ssDNA deaminase, UDG/FAM-TAMRA fluorescence | hit rate 72% among 890 | shares compounds with APOBEC3G inh;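 active = inhibition reaching a set limit in any replicate at 20 µM, the limit being 80% of the first screen's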
UDG ctr A3G: E. coli UDG inhibition in APOBEC3G counter-screen; shares compounds with APOBEC3G inh; UDG counterscreen, FAM/TAMRA oligo fluorescence; inhibition, % at 20 µM; 710 tested, under 10 active; AID 504715;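 active = compounds giving 40% or more inhibition at 20 µM in any one of the three replicates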;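 note: inhibitors lower the FAM signal released by uracil excision and alkaline cleavage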
Target sequence (P12295 whole entry, looked up): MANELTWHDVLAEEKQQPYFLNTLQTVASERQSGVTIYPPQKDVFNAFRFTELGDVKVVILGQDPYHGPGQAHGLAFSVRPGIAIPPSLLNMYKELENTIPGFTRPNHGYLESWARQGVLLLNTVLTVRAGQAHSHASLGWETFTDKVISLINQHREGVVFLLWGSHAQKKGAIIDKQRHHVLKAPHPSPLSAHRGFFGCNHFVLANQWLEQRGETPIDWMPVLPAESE
HKDC1 act conf: HKDC1 (human) activation, single-dose confirmed | hit rate 14% among 740 | shares compounds with HKDC1 inh | recombinant HKDC1, G6PDH/diaphorase resazurin fluorescence; stronger effect = lower value | inhibition, % at 20 µM;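 active = inhibition at or below a set negative limit, negative inhibition meaning the enzyme was activated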
PfGluPho conf: PfG6PD inhibition, single-dose confirmed; shares compounds with PfGluPho inh; recombinant PfGluPho, NADPH-diaphorase-resazurin fluorescence; inhibition, % at 20 µM; hit rate 34% among 2,400;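 active = inhibition of at least 50% at 20 µM in any single replicate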
Diaph ctr 10uM: inhibits diaphorase or oxidizes, flagging false PfG6PD hits; hit rate 39% among 820; AID 504862; diaphorase-coupled resazurin reduction, fluorescence, NADPH 10 uM; inhibition, % at 20 µM; shares compounds with PfGluPho inh;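 active = average inhibition reaching 50% or more with the compound at 20 µM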;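 note: resorufin red fluorescence formed as diaphorase reduces resazurin using NADPH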
Diaph ctr 30uM: inhibits diaphorase or oxidizes, flagging false PfG6PD hits | shares compounds with PfGluPho inh | Diaphorase/resazurin coupled assay, resorufin fluorescence, 30 uM NADPH | inhibition, % at 20 µM | hit rate 29% among 820 | AID 504863;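 active = inhibition averaging 50% or more, tested at 20 µM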
Numbers stand for hits; 0 = inactive; - = no result shown; ! = not confirmed by another sample. This is a sample that favours compounds with a hit; in the whole collection about 1.4% have one here.

SMILES | iPSC survival up | A3A deaminase | HKDC1 inh | APOBEC3G inh | PfGluPho inh | A3G conf | UDG ctr A3G | PfGluPho conf | others
COc1cc(C(=S)N2CCN(c3cccc(Cl)c3)CC2)ccc1O | 0 | 0 | 0 | 49.8 | 0 | 39.9 | 0 | 0
Cc1ccc(Oc2ccc(/C=N/O)cn2)cc1 | 0 | 0 | 0 | 61 | 0 | 0 | 0 | -
CC1(C)S[C@@H]2[C@H](NC(=O)[C@H](N)c3ccccc3)C(=O)N2[C@H]1C(=O)O | 0 | 0 | 0 | 75! | 0 | 42 | 0 | -
Cc1ccc(N=c2ssnc2Cl)cc1 | 0 | 0 | 0 | 73 | 91 | 75 | 0 | 0 | HKDC1 act conf=-44
CCCNC(=O)Cn1sc2nc(C)cc(C)c2c1=O | 0 | 0 | 0 | 59.8 | 81.3 | 77.1 | 0 | 68.3 | Diaph ctr 10uM=0;Diaph ctr 30uM=0
O=C(CSCc1c(F)cccc1F)Nc1ccccc1 | 0 | 0 | 0 | 0 | 0 | - | - | -
Nc1cc(S(=O)(=O)Nc2ccccc2Cl)ccc1N1CCCCC1 | 0 | 0 | 0 | 49.0 | 66.8 | 47.2 | 0 | 0
CC(NC(=O)c1sc2cc([N+](=O)[O-])ccc2c1Cl)C(C)(C)C (stereo not drawn) | 0 | 0 | 0 | 55 | 97 | 69 | 0 | 70 | HKDC1 act conf=-39;Diaph ctr 10uM=0;Diaph ctr 30uM=0
CC1(C)CC2CC(C)(CN2/C=N/c2sc3c(c2C#N)CC(C)(C)NC3(C)C)C1 (stereo not drawn) | 0 | 0 | 0 | 0 | 0 | - | - | -
S=C(c1ccc(-c2ccccc2Cl)o1)N1CCOCC1 | 0 | 0 | 0 | 61.3 | 61.6 | 55.0 | 0 | 0
COc1cccc(/C=C(/C#N)c2ccc(F)cc2)c1OCc1cccc(C(=O)O)c1 | 0 | 0 | 0 | 0 | 0 | - | - | -
CSc1nc2c(c(=O)[nH]c(=O)n2C)n1Cc1ccc(Cl)cc1 | 0 | 0 | 0 | 53 | 65 | 56 | 0 | -
COC(=O)[C@]12CCCCC=C1N(Cc1ccco1)C(=O)[C@H](CC(=O)NCc1ccc(OC)c(OC)c1)C2 | 0 | - | - | - | - | - | - | -
O=C(Nc1cccnc1Cl)c1ccc(Cl)cc1 | 0 | 0 | 0 | 0 | 0 | - | - | -
CCCCCC(O)CCc1n[nH]c(=S)n1-c1ccccc1 (stereo not drawn) | 0 | 0 | 0 | 41 | 0 | 58 | 0 | -
COC(=O)[C@H](C)NC(=O)c1cc2c(cn1)[nH]c1ccccc12 | 0 | 0 | 0 | 50 | 90 | 77 | 0 | 55 | Diaph ctr 10uM=0;Diaph ctr 30uM=0
O=C(NCCc1ccc2c(c1)OCCO2)c1cc(S(=O)(=O)N2CCCC2)ccc1Br | 0 | - | 0 | - | 0 | - | - | -
CC(CNC(=O)c1ccccc1[N+](=O)[O-])NC(=O)c1ccccc1[N+](=O)[O-] (stereo not drawn) | 0 | 0 | 0 | 0 | 0 | - | - | -
S=c1[nH]nc(-c2ccco2)n1/N=C/c1cccs1 | 0 | 0 | 0 | 62 | 0 | 81 | 0 | -
Cc1[nH]c2ccccc2c1/C=N/Nc1ccc([N+](=O)[O-])cc1 | 0 | - | 0 | - | 0 | - | - | -
Cc1ccccc1NC(=O)CSc1nc2ncc(Cl)cc2[nH]1 | 0 | 0 | 0 | 0 | 0 | - | - | -
O=C1CC(NS(=O)(=O)c2cccs2)CN1c1ccccc1 (stereo not drawn) | 0 | 0 | 0 | 0 | 0 | - | - | -
COCCn1c(C)cc(C(=O)CN2C(=O)C(=O)N(CCC3=CCCCC3)C2=O)c1C | 0 | - | - | - | 0 | - | - | -
Cc1cc(-c2csc(N)n2)c(C)n1C | 0 | 0 | 0 | 44 | 64 | 17 | 0 | 0
Cc1nn(CC(=O)N2CCC(N3CCCCC3)CC2)c(=O)c2c1sc1ccccc12 | 0 | 0 | 0 | 0 | 0 | - | - | -
SMILES | iPSC survival up | A3A deaminase | HKDC1 inh | APOBEC3G inh | PfGluPho inh | A3G conf | UDG ctr A3G | PfGluPho conf | others
O=C(O)C(Cc1c[nH]c2ccccc12)NS(=O)(=O)c1cccc(Cl)c1Cl (stereo not drawn) | 0 | 0 | 0 | 0 | 0 | - | - | -
CCOC(=O)C1CCCN(C(=O)Cn2sc3nc(C)cc(C)c3c2=O)C1 (stereo not drawn) | 0 | 0 | 0 | 50.4 | 68.5 | 77.7 | 0 | 51.7 | Diaph ctr 10uM=0;Diaph ctr 30uM=0
O=S(=O)(Nc1cc(S(=O)(=O)N2CCOCC2)ccc1O)c1ccc2c(c1)OCCCO2 | 0 | 0 | 0 | 0 | 0 | - | - | -
Cc1cccc(C(=O)NC2CC3CCCC(C2)N3Cc2ccccc2)c1 (stereo not drawn) | 0 | 0 | 0 | 0 | 0 | - | - | -
COc1cc(/C=C/C(=O)O)cc(S(=O)(=O)Nc2cc(S(=O)(=O)N3CCCCC3)ccc2Cl)c1OC | 0 | - | - | - | 0 | - | - | -
COc1cc(SSc2cc(OC)cc([N+](=O)[O-])c2N)c(N)c([N+](=O)[O-])c1 | 0 | 0 | 0 | 41.6 | 111.7 | 78.8 | 0 | 99.9 | Diaph ctr 10uM=0;Diaph ctr 30uM=0
O=C(O)c1ccccc1NS(=O)(=O)c1cccc(-n2sc3ccccc3c2=O)c1 | 0 | 0 | 0 | 78 | 110 | 87 | 0 | 105 | Diaph ctr 10uM=0;Diaph ctr 30uM=0
CC1CCN(C(=S)c2ccccc2O)CC1 | 0 | 0 | 0 | 49.1 | 63.6 | 42.4 | 0 | 0
CCOc1ccc(NC(=O)CN(C)C(=O)c2ccc3c(c2)S(=O)(=O)N=C2CCCCCN23)cc1OCC | 0 | - | 0 | - | 0 | - | - | -
N#CC1=C2SCN(c3ccccc3)CN2C(=O)CC1c1c(Cl)cccc1Cl (stereo not drawn) | 0 | 0 | 0 | 59 | 85 | 65 | 0 | 0
Nn1c(Cc2ccc(Br)cc2)n[nH]c1=S | 0 | 0 | 0 | 51 | 0 | 80 | 0 | -
Cc1ccc([C@H]2N[C@]3(CCCN(Cc4ccc(Cl)cc4)C3=O)[C@H]3C(=O)N(C)C(=O)[C@@H]23)cc1 | 0 | - | - | - | 0 | - | - | -
Cc1ccc(C(=O)Nc2cc(C(F)(F)F)ccc2-n2cncn2)o1 | 0 | 0 | 0 | 0 | 0 | - | - | -
CNc1nc(=S)[nH]c2ccccc12 | 0 | 0 | 0 | 0 | 0 | - | - | -
COc1cc(/C=N/N2CCN(Cc3ccc(C)cc3)CC2)cc(OC)c1O | 0 | 0 | 0 | 54 | 79 | 0 | - | 0
O=C(CSC(=O)c1ccccc1)Nc1ccccc1F | 0 | 0 | 0 | 41 | 63 | 37 | 0 | 0
COc1ccc(N2C(=O)/C(=C/c3cccs3)NC2=S)cc1 | 0 | 0 | 0 | 60.1 | 79.3 | 39.5 | 0 | 63.6 | Diaph ctr 10uM=0;Diaph ctr 30uM=0
O=C(C=Cc1ccccc1)CC(c1ccccc1)N1CCOCC1 (stereo not drawn) | 0 | - | 0 | - | 0 | - | - | -
CCOc1ccc(-c2nnc3sc(COc4ccccc4)nn23)cc1 | 0 | 0 | 0 | 0 | 0 | - | - | -
NC(=O)c1c(NC(=O)CCCn2cnc([N+](=O)[O-])n2)sc2c1CCCC2 | 0 | 0 | 0 | 59 | 76 | 41 | 0 | 0
N#CC1=C2SCN(c3ccccc3)CN2C(=O)CC1c1cccs1 (stereo not drawn) | 0 | 0 | 0 | 48 | 71 | 55 | 0 | 0

High-throughput results: PubChem, Sanford-Burnham Center for Chemical Genomics
